The source made the active and inactive calls. No cut-off for these calls is given here.
Columns and labels:
[1] = biological target: Carbonic anhydrase 1 (Homo sapiens, UniProt P00915); experiment: Binding affinity to recombinant human carbonic anhydrase 1 after 15 mins by stopped-flow CO2 hydration assay
[2] = biological target: Carbonic anhydrase 2 (Homo sapiens, UniProt P00918); experiment: Binding affinity to recombinant human carbonic anhydrase 2 after 15 mins by stopped-flow CO2 hydration assay
[3] = test system: HCT-116; experiment: Effect on mitochondrial respiration in carbonic anhydrase 9 knockdown human HCT116 cells assessed as reduction in oxygen consumption rate at 0.5 mM after 24 hrs under hypoxic condition […]; assay type: ADME, cell-based; settings: hct-116, 24 h, 500 µM
How it was run: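 HCT116 cells with constitutive CAIX knockdown or scrambled control were seeded at 1.5×10^4 cells/well and kept 18 h at 0.2% O2. Medium was then switched to DMEM with 25 mM glucose, 4 mM glutamine and 1 mM pyruvate, 60 min before assay, in a CO2-free incubator at 37 °C. Seahorse XF96 oxygen consumption rate was read at baseline and after injection of drug or PBS vehicle. Values were normalized to BCA protein.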

[4] = biological target: Carbonic anhydrase 12 (Homo sapiens, UniProt O43570); experiment: Binding affinity to recombinant human carbonic anhydrase 12 after 15 mins by stopped-flow CO2 hydration assay
[5] = biological target: Carbonic anhydrase 9 (Homo sapiens, UniProt Q16790); experiment: Binding affinity to recombinant human carbonic anhydrase 9 after 15 mins by stopped-flow CO2 hydration assay
[6] = test system: MDCK; experiment: Cytotoxicity against MDCK cells expressing carbonic anhydrase 9 assessed as reduction in cell viability at 500 nM pretreated for 1 hr followed by 4 Gy irradiation under anoxic condition by Alamar blue assay; assay type: functional, cell-based; settings: Canis lupus familiaris
How it was run: (§1)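 MDCK cells with or without CAIX, pre-exposed 24 h to anoxia (≤0.02% O2, 5% CO2, balance N2) in pre-equilibrated DMEM. ATR inhibitors in 0.5% DMSO added 1 h before 4 Gy X-irradiation. Exposure 72 h total, medium replaced, then 72 h normoxic regrowth. Viability by 2 h alamarBlue in normoxia.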

[7] = test system: MDCK; experiment: Cytotoxicity against MDCK cells expressing carbonic anhydrase 9 assessed as reduction in cell viability at 500 nM pretreated for 72 hrs followed by 72 hrs incubation under normoxic condition by Alamar blue assay; assay type: functional, cell-based; settings: Canis lupus familiaris
How it was run: (§2)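 MDCK cells transfected with human CAIX or scrambled vector, normoxia (21% O2, 5% CO2). ATR inhibitors in 0.5% DMSO for 72 h, medium replaced, cells grown a further 72 h. Viability from 2 h alamarBlue conversion in normoxia.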

[8] = test system: MDCK; experiment: Cytotoxicity against carbonic anhydrase 9 knockdown MDCK cells assessed as reduction in cell viability at 500 nM pretreated for 72 hrs followed by 72 hrs incubation under normoxic condition by Alamar blue assay; assay type: cell-based, Canis lupus familiaris; settings: dog, 0.5 µM; how it was run: as §2
[9] = test system: MDCK; experiment: Cytotoxicity against carbonic anhydrase 9 knockdown MDCK cells assessed as reduction in cell viability at 500 nM pretreated for 1 hr followed by 4 Gy irradiation under anoxic condition by Alamar blue assay; assay type: cell-based, Canis lupus familiaris; settings: dog, 0.5 µM; how it was run: as §1
[10] = test system: MDCK; experiment: Cytotoxicity against MDCK cells expressing carbonic anhydrase 9 assessed as reduction in cell viability at 500 nM after 72 hrs under anoxic condition by Alamar blue assay; assay type: functional, cell-based; settings: Canis lupus familiaris
How it was run: (§3)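 MDCK CAIX+ or CAIX− cells, 24 h anoxic preincubation (≤0.02% O2, 5% CO2) in pre-equilibrated DMEM. ATR inhibitors (0.5% DMSO) applied for 72 h without irradiation, then washed off, and 72 h normoxic regrowth. Readout by 2 h alamarBlue conversion under normoxia.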

[11] = test system: MDCK; experiment: Cytotoxicity against carbonic anhydrase 9 knockdown MDCK cells assessed as reduction in cell viability at 500 nM after 72 hrs under anoxic condition by Alamar blue assay; assay type: cell-based, Canis lupus familiaris; settings: dog, 0.5 µM; how it was run: as §3
[12] = test system: MDCK; experiment: Cytotoxicity against MDCK cells expressing carbonic anhydrase 9 assessed as reduction in cell viability at 500 nM pretreated for 1 hr followed by 2 Gy irradiation under normoxic condition by Alamar blue assay; assay type: functional, cell-based; settings: Canis lupus familiaris
How it was run: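 MDCK CAIX+ cells (human CAIX transfected) under normoxia (21% O2, 5% CO2). ATR inhibitors in 0.5% DMSO added 1 h before X-irradiation with 2 Gy. Exposure 72 h total, medium replaced, then 72 h further growth. Viability by 2 h alamarBlue conversion in normoxia.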

[13] = test system: MDCK; experiment: Cytotoxicity against carbonic anhydrase 9 knockdown MDCK cells assessed as reduction in cell viability at 500 nM pretreated for 1 hr followed by 2 Gy irradiation under normoxic condition by Alamar blue assay; assay type: cell-based, Canis lupus familiaris; settings: dog, 0.5 µM
How it was run: (§4)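 ATR inhibitor plus radiation: MDCK CAIX+/CAIX− cells were preconditioned 24 h under normoxia (21% O2) or anoxia (≤0.02% O2). Compound in 0.5% DMSO was added 1 h before X-irradiation, 2 Gy normoxic or 4 Gy anoxic. Total compound exposure was 72 h, then washout and 72 h normoxic regrowth. Readout was 2 h alamarBlue conversion, as relative viability.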

[14] = test system: HCT-116; experiment: Effect on mitochondrial respiration in human HCT116 cells expressing carbonic anhydrase 9 assessed as reduction in oxygen consumption rate at 2 mM […]; assay type: functional, cell-based
[15] = test system: HCT-116; experiment: Effect on mitochondrial respiration in carbonic anhydrase 9 knockdown human HCT116 cells assessed as reduction in oxygen consumption rate at 2 mM […]; assay type: cell-based; settings: hct-116, 2000 µM
[16] = Cytotoxicity against carbonic anhydrase 9 knockdown MDCK cells assessed as surviving fraction incubated for 24 hrs measured after 7 days under normoxic condition by methylene blue staining based clonogenic survival assay; assay type: cell-based, Canis lupus familiaris; settings: dog, read-out: Survival
How it was run: (§5)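 Confluent, high-density MDCK CAIX+/CAIX− cells, to allow CAIX-dependent medium acidification. Drug or vehicle (0.5% DMSO) for 24 h under normoxia (21% O2) or hypoxia (0.2% O2). Cells then trypsinised and reseeded in triplicate at known numbers, grown 7 days. Colonies fixed and stained with 0.4% methylene blue in 70% ethanol. Surviving fraction normalised to vehicle. Three independent biological repeats.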

[17] = test system: MDCK; experiment: Cytotoxicity against carbonic anhydrase 9 knockdown MDCK cells assessed as reduction in cell viability after 72 hrs under hypoxic condition by Alamar blue assay; assay type: cell-based; settings: Canis lupus familiaris
[18] = test system: MDCK; experiment: Cytotoxicity against MDCK cells expressing carbonic anhydrase 9 assessed as surviving fraction incubated for 24 hrs measured after 7 days under hypoxic condition by methylene blue staining based clonogenic survival assay; assay type: functional, Canis lupus familiaris; how it was run: as §5
[19] = test system: MDCK; experiment: Cytotoxicity against carbonic anhydrase 9 knockdown MDCK cells assessed as reduction in cell viability after 72 hrs under normoxic condition by Alamar blue assay; assay type: cell-based; settings: Canis lupus familiaris
[20] = test system: MDCK; experiment: Cytotoxicity against MDCK cells expressing carbonic anhydrase 9 assessed as reduction in cell viability after 72 hrs under hypoxic condition by Alamar blue assay; assay type: functional, cell-based; settings: Canis lupus familiaris
[21] = test system: MDCK; experiment: Cytotoxicity against MDCK cells expressing carbonic anhydrase 9 assessed as reduction in cell viability after 72 hrs under normoxic condition by Alamar blue assay; assay type: functional, cell-based; settings: Canis lupus familiaris
[22] = test system: MDCK; experiment: Cytotoxicity against MDCK cells expressing carbonic anhydrase 9 assessed as reduction in cell viability at 50 nM pretreated for 1 hr followed by 4 Gy irradiation under anoxic condition by Alamar blue assay; assay type: functional, cell-based; settings: Canis lupus familiaris; how it was run: as §4
[23] = test system: MDCK; experiment: Cytotoxicity against MDCK cells expressing carbonic anhydrase 9 assessed as reduction in cell viability at 50 nM pretreated for 1 hr followed by 2 Gy irradiation under normoxic condition by Alamar blue assay; assay type: functional, cell-based; settings: Canis lupus familiaris; how it was run: as §4
[24] = test system: MDCK; experiment: Cytotoxicity against carbonic anhydrase 9 knockdown MDCK cells assessed as reduction in cell viability at 50 nM after 72 hrs under anoxic condition by Alamar blue assay; assay type: cell-based, Canis lupus familiaris; settings: dog, 0.05 µM
How it was run: (§6)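 ATR inhibitor without irradiation: MDCK CAIX+ or scrambled-control CAIX− cells were preconditioned 24 h at ≤0.02% O2 (anoxia) or 21% O2. Compound was added in 0.5% DMSO for 72 h, then washed off. Cells regrew 72 h under normoxia, followed by 2 h alamarBlue conversion. Viability is relative to control.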

[25] = test system: MDCK; experiment: Cytotoxicity against MDCK cells expressing carbonic anhydrase 9 assessed as reduction in cell viability at 50 nM pretreated for 72 hrs followed by 72 hrs incubation under normoxic condition by Alamar blue assay; assay type: functional, cell-based; settings: Canis lupus familiaris; how it was run: as §6
[26] = test system: MDCK; experiment: Cytotoxicity against MDCK cells expressing carbonic anhydrase 9 assessed as reduction in cell viability at 50 nM after 72 hrs under anoxic condition by Alamar blue assay; assay type: functional, cell-based; settings: Canis lupus familiaris; how it was run: as §6
[27] = test system: MDCK; experiment: Cytotoxicity against carbonic anhydrase 9 knockdown MDCK cells assessed as reduction in cell viability at 50 nM pretreated for 72 hrs followed by 72 hrs incubation under normoxic condition by Alamar blue assay; assay type: cell-based, Canis lupus familiaris; settings: dog, 0.05 µM; how it was run: as §6
[28] = test system: MDCK; experiment: Cytotoxicity against carbonic anhydrase 9 knockdown MDCK cells assessed as reduction in cell viability at 50 nM pretreated for 1 hr followed by 4 Gy irradiation under anoxic condition by Alamar blue assay; assay type: cell-based, Canis lupus familiaris; settings: dog, 0.05 µM; how it was run: as §4
[29] = test system: MDCK; experiment: Cytotoxicity against carbonic anhydrase 9 knockdown MDCK cells assessed as reduction in cell viability at 50 nM pretreated for 1 hr followed by 2 Gy irradiation under normoxic condition by Alamar blue assay; assay type: cell-based, Canis lupus familiaris; settings: dog, 0.05 µM; how it was run: as §4

Carbonic anhydrase 1, sequence (P00915 whole entry): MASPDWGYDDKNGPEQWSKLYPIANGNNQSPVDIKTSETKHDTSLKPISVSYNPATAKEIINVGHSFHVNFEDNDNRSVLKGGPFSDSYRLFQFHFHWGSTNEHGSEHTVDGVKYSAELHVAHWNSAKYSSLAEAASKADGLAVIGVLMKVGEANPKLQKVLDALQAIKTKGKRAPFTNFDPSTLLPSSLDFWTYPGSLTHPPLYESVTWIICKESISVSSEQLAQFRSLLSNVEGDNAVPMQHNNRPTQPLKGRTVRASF
Carbonic anhydrase 12, sequence (O43570 whole entry): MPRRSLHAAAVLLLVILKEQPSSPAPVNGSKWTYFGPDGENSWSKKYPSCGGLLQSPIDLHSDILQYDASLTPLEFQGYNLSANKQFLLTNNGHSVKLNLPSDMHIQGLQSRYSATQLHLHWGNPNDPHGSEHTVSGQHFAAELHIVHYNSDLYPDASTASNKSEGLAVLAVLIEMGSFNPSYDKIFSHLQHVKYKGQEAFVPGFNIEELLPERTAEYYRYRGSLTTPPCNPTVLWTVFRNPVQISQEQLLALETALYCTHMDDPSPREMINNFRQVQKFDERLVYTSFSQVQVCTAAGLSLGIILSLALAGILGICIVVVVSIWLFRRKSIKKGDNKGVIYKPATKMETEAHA

[H]/N=C(/N)N/C(=N/[H])NCCc1ccccc1 [PHENFORMIN]
Ki [1]: > 50 µM
Ki [2]: > 50 µM
Activity [3]: Toxic
Ki [4]: > 50 µM
Ki [5]: > 50 µM

CS(=O)(=O)c1ccc(-c2cnc(NS(N)(=O)=O)c(C(=O)Nc3ccccc3)n2)cc1
Activity [6]: Active
Activity [7]: Active
Activity [8]: Toxic
Ki [1]: > 50 µM
Activity [9]: Non-Toxic
Activity [10]: Active
Ki [2]: > 50 µM
Ki [4]: > 50 µM
Activity [11]: Toxic
Activity [12]: Active
Activity [13]: Non-Toxic
Ki [5]: > 50 µM

Cl.N=C(N)NC(=N)NCCc1ccc(S(N)(=O)=O)cc1
Activity [14]: inactive
Activity [15]: Non-Toxic
Ki [5]: 0.0202 µM

Cn1nnc2c(C(=O)NOS(N)(=O)=O)ncn2c1=O
viability at 24 h [16]: 46.1%
IC50 [17]: 1000 µM
Survival [18]: 26.1%
IC50 [19]: 719 µM
Ki [1]: > 50 µM
IC50 [20]: > 1000 µM
Ki [2]: > 50 µM
Ki [4]: > 50 µM
Ki [5]: > 50 µM
IC50 [21]: > 1000 µM

CNCc1ccc(-c2cc(-c3nc(-c4ccc(S(=O)(=O)C(C)C)cc4)cnc3N)on2)cc1 [BERZOSERTIB]
Ki [1]: > 50 µM
Activity [22]: Active
Activity [23]: Active
Ki [2]: > 50 µM
Activity [24]: Toxic
Activity [25]: Active
Ki [4]: > 50 µM
Activity [26]: Active
Activity [27]: Toxic
Activity [28]: Non-Toxic
Activity [29]: Non-Toxic
Ki [5]: > 50 µM
